This is a sample that favours compounds with a hit; in the whole collection about 6.8% have one here.
core dimer inh = inhibitors of HCV core protein dimerization, primary screen, biochemical, TR-FRET, high-throughput; TR-FRET GST/Flag-core106 dimerization, 1536-well; inhibition, % at 5 µM; 300,000 tested, 0.33% active; AID 1899, 2009;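 active = inhibition above the mean of all tested compounds plus 3 SD, set per screening campaign, cut at about 45% in these data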
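System – GST-tagged and Flag-tagged HCV core protein residues 1-106 · Repeats – one well for each compound · Technique – TR-FRET 671 and 617 nm emission · Doses – one concentration, 5 µM, in 0.5% DMSO · Times – 4 h, 22.5 °C incubation · Also added – Eu donor and XL665 acceptor anti-tag antibodies · Measure – percent inhibition of core106 dimerization signal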
HSF1 inhib = HSF1 inhibitors in luciferase reporter cells, primary screen, cell-based, NIH3T3, luminescence; NIH3T3-HGL HSE-luciferase, MG132-induced, luminescence 8 h; stronger effect = lower value; activity change, negative = inhibition, % at 7.5 µM (by protocol); 300,000 tested, 0.77% active;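 active = more than half of replicate wells show activity change below -50%, luminescence cut by over half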;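 note: luciferase reports HSF-1 transcriptional activity via heat shock element; 0% = median of DMSO wells and -100% = zero luminescence signal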
HSF-1 act = HSF-1 activators, primary screen, NIH3T3-HGL cells, MG132 stress, luminescence, single point. NIH3T3-HGL HSF-1 luciferase reporter, 8 h; 100% = twice DMSO control signal. activation, % at 9 µM. 300,000 tested, 1.7% active;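 active = mean replicate activation of at least 50% with a set share of replicates each reaching 50%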;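 note: 0% = median of the neutral control wells and 100% = twice that signal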
PHOSPHO1 inh = PubChem AID 1565 | recombinant PHOSPHO1, absorbance phosphatase assay | inhibition, % at 13.3 µM | 290,000 tested, 1.1% active; in the data active = inhibition above about 60%
Target sequence (Q8TCT1 whole entry, looked up): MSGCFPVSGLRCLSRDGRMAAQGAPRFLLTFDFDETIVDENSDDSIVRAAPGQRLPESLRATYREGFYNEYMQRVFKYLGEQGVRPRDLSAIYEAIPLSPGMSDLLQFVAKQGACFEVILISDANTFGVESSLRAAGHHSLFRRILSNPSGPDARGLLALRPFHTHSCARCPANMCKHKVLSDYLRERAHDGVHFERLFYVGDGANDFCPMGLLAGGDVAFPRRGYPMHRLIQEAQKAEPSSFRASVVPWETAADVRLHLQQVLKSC
AI-2 QS mod = Vibrio harveyi AI-2 quorum sensing modulators, primary screen, JMH597 strain, luminescence/OD600 ratio; activity change, % at 7.5 µM; Vibrio harveyi JMH597 AI-2 luminescence/OD600 ratio, 9 h; stronger effect = lower value; strain lacks LuxN and CqsS sensors; 0 = neutral-control median; 300,000 tested, 0.4% active; in the data active = activity change below about -75%, passing the limit was not always enough;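 note: luminescence divided by OD600 gain over 9 h not by final OD600 alone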
ALR H2O2 inh = inhibitors of human ALR sulfhydryl oxidase, primary screen, biochemical, H2O2 detection, HRP-luminol luminescence, single point; FAD-linked sulfhydryl oxidase ALR (Homo sapiens), P55789; purified ALR, DTT oxidation; inhibition, % (no concentration beside the values); 290,000 tested, 3.8% active;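 active = mean replicate inhibition above about 79%, with every replicate also reaching it, limit read from the data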
Target sequence (P55789 whole entry, looked up): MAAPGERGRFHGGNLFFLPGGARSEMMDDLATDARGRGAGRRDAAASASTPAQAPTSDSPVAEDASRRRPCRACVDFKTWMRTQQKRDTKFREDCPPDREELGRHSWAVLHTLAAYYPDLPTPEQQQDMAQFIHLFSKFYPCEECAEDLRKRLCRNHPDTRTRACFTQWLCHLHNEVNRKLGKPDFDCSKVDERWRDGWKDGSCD
The depositor's hits bear a star; nt = not tested or not shown.

SMILES	core dimer inh	HSF1 inhib	HSF-1 act	PHOSPHO1 inh	AI-2 QS mod	ALR H2O2 inh
O=C1CCCC/C1=N\Nc1ccc(OCc2ccccc2)cc1	-2	8	19	-15	21	99*
CCCC(C)NC(=O)C1c2ccccc2Oc2ccccc21 (stereo unspecified)	1	-61*	-67	40	27	-10
CC(/C=C/C(=O)c1ccc(C)cc1)=C\c1ccccc1	8	9	15	30	-64	-16
CCC(c1nnnn1C1CCCC1)N1CCN(c2ccccc2F)CC1 (stereo unspecified)	1	-7	-3	-27	16	0
O=C1CC(NNc2ccccc2)C(=O)N1c1ccccc1 (stereo unspecified)	-1	15	63*	6	-16	100*
Cc1nc2ccccn2c1C(=O)NN	-5	-3	1	-14	3	nt
O=c1c2ccccc2nc(COc2ccccc2)n1/N=C/c1c[nH]c2ccccc12	1	2	15	9	8	nt
COc1ccc(C(=O)/C(C#N)=N/Nc2ccc([N+](=O)[O-])cc2)cc1	-5	nt	nt	25	10	-8
Cc1sc(N)c(C(=O)c2ccccc2Cl)c1C	3	3	7	-12	-3	99*
COc1ccc(-c2csc(NC(=O)CSCC(=O)Nc3cc(C)on3)n2)cc1OC	2	-1	1	nt	22	99*
CCN(CC)c1ncccc1C(=O)NCc1cccs1	-2	-2	2	-2	19	-11
NC(=S)NNc1cc(Cl)cc(Cl)c1	0	-6	14	49	30	97*
Cc1cccc(-n2nnnc2SCC(=O)c2cc(C)n(CC3CCCO3)c2C)c1 (stereo unspecified)	4	8	21	93*	26	1
CC1=C(C(=O)Nc2ccccc2)C(c2ccco2)C(C#N)=C(SCC(=O)Nc2cccc(C)c2C)N1 (stereo unspecified)	22	4	0	14	3	-2
O=C(NCC1COCCO1)c1cc(COc2ccc(F)cc2F)on1 (stereo unspecified)	-10	-11	-10	37	17	-8
C/C(=N\O)c1ccc2[nH]ccc2c1	-1	9	19	36	7	58
CN(CCCC(=O)Nc1ccc(OC(F)F)cc1)S(=O)(=O)c1ccc(F)cc1	-5	1	-16	31	9	-10
O=C(CSc1nnc(-c2cnccn2)n1Cc1ccco1)c1ccc(Cl)cc1	5	6	17	14	11	0
O=C(CSc1nccn1-c1ccc(Cl)cc1)NCc1ccc2c(c1)OCO2	-1	-3	3	68*	-10	-5
O=c1c(OC2OC(CO)C(O)C(O)C2OC2OC(CO)C(O)C(O)C2O)c(-c2ccc(O)cc2)oc2cc(O)cc(O)c12 (stereo unspecified)	-1	nt	nt	36	nt	23
COc1ccc(/C=C(\NC(=O)c2ccccc2)C(=O)N/N=C/c2ccncc2)cc1	-4	-9	-14	65*	35	nt
COc1cnc(-c2ccccn2)nc1Sc1ccccc1	2	6	13	8	41	96*
COc1cc(/C=N/NC(=O)C2C3CCCCC32C)cc(Br)c1O (stereo unspecified)	-5	-3	8	-4	27	86*
CC(NC(=O)c1cc(S(=O)(=O)N(C)C)ccc1N1CCCC1)C1CC2CCC1C2 (stereo unspecified)	2	1	-2	20	40	nt
CCOc1ccccc1N1C(=O)CC(Nc2ccc(N3CCOCC3)cc2)C1=O (stereo unspecified)	4	-4	-5	12	14	98*
SMILES	core dimer inh	HSF1 inhib	HSF-1 act	PHOSPHO1 inh	AI-2 QS mod	ALR H2O2 inh
COc1ccc(CC(=O)Nc2cc(C)on2)cc1	-3	-91*	-93	16	17	-5
COc1ccc(C(=O)NCc2nnc(SCC(=O)N3CCC(C)CC3)o2)cc1OC	2	-67*	-74	-12	13	0
Cc1cc(S(=O)(=O)/N=C(\N)c2ccc(C(N)=O)cc2)cc(C)c1F	-4	4	-6	49	0	4
O=C(c1ccc(OCC2CCCO2)cc1)N1CCN(c2ccccc2)CC1 (stereo unspecified)	8	-5	-3	1	2	98*
CCN(Cc1ccccc1)C(c1cc2ccc(C)cc2[nH]c1=O)c1nnnn1CCOC (stereo unspecified)	1	-2	1	99*	18	-6
COc1ccc(C(=S)N2CCN(c3ccccc3Cl)CC2)cc1OC	12	-5	21	-54	7	-5
CN(C)S(=O)(=O)n1cnc([C@@H]2[C@@H]3C(=O)OC[C@@H]3C[C@]23N=CN(Cc2ccccc2)C3=O)c1	nt	nt	nt	nt	nt	-7
Cc1cc(Nc2ccc(Cl)cc2)nc(-c2ccccc2O)n1	nt	-3	-9	45	20	-12
O=C(O)CCNc1ccc(NCCC(=O)O)c2c1C(=O)c1ccccc1C2=O	-126	-5	-24	11	58	99*
Cc1ccc(C(=O)Nc2cccc([N+](=O)[O-])c2)cc1S(=O)(=O)Nc1cccc(C(=O)O)c1	-2	-4	14	-7	6	5
CC(C)CC(=O)N1CCN(Cc2ccc(C(F)(F)F)cc2)CC1	-4	0	-5	9	23	-2
CC(=O)c1ccc([N+](=O)[O-])c(CS(=O)(=O)c2ccccc2)c1	-8	-6	-26	19	4	-1
COc1cc2c(cc1C1NC(=S)NC(C)=C1C(=O)N(C)C)CCCC2 (stereo unspecified)	-1	-1	-5	15	5	0
Cc1ccc(-c2nnc(SCC(=O)N3CCOCC3)nc2-c2ccc(C)cc2)cc1	9	0	7	68*	-5	95*
COc1ccc(NC(=O)c2cc(-c3cc(Cl)ccc3O)n[nH]2)c(OC)c1	11	-81*	-86	42	-2	-2
O=C(O)c1ccc(Cn2cc(C(F)(F)F)ccc2=O)cc1	-6	-6	18	11	23	-1
COC(=O)c1cc(NC(=O)CSC2=NCCS2)cc(C(=O)OC)c1	0	-1	19	47	16	98*
O=C1NC(=S)SC1=C1CCCCCC1	9	-21	-32	84*	19	3
CC1(C)CC(=O)C2=C(C1)OC(N)=C(C#N)C2c1cccs1 (stereo unspecified)	4	-1	-6	8	15	96*
O=C(N[C@@H](Cc1ccccc1)C(=O)CCl)OCc1ccccc1	23	nt	nt	nt	nt	97*
COc1ccccc1C(=O)COC(=O)c1cccc(-n2cnnn2)c1	nt	nt	nt	nt	nt	-1
